Assay results: ChEMBL document CHEMBL1125718, “Synthesis and biological evaluation of dipeptidyl and tripeptidyl polyoxin and nikkomycin analogues as anticandidal prodrugs” (1991)
In brackets after ≈: the same amount, converted by molar mass.

What was measured:
[1] = molecular target: Chitin synthase 1 (Candida albicans) (UniProt P23316); test: Compound was tested for its ability to inhibit chitin synthetase using Candida albicans strain H-317.; type: functional
How it was run: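 Mixed membrane fraction from C. albicans H-317 was used as the source of total chitin synthetase. Activity was measured with and without polyoxin compounds as N-acetylglucosamine incorporation into chitin. The value is the concentration giving 50% inhibition.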

Candida albicans [2] = test: (§1) Compound was tested for percent inhibition of transport of (Leu)2 into Candida albicans H-317.; type: functional; set-up: concentration or dose not given beside the values
How it was run: (§2)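 Uptake of labeled dileucine was measured with analogues added at 10-fold the molar concentration of the transport substrate. Samples were taken at 0, 1, 2, 3 and 4 min, collected on prewet 0.45 µm filters and washed twice with cold water. Rate was expressed as nmol peptide per mg dry-weight cells per min.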

Candida albicans [3] = test: Compound was tested for its lowest concentration at which growth of H-317 strain of Candida albicans was clearly inhibited.; type: functional
Candida albicans [4] = test: Compound was tested for its lowest concentration at which growth of 124 strain of Candida albicans was clearly inhibited.; type: functional
Candida albicans [5] = test: Compound was tested for percent inhibition of transport of (Met)3 into Candida albicans H-317.; set-up: concentration or dose not given beside the values
Candida albicans [6] = test: Compound was tested for rate of hydrolysis (percent hydrolyzed per 10 min) by cell extract from Candida albicans H-317.; type: functional
How it was run: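 Antibiotic (0.5 mg in H2O–DMSO 50:50) was mixed with cell extract of C. albicans H-317 (3.75 mg protein/mL) and incubated at 36 °C. Portions were withdrawn every 20 min and analysed directly by TLC and HPLC. Nle-UPOC served as control.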

Candida albicans [7] = test: Compound was tested for its lowest concentration at which growth of 124N5 strain of Candida albicans was clearly inhibited.; type: functional
Candida albicans [8] = test: as §1; type: functional; how it was run: as §2
Candida albicans [9] = test: Compound was tested for percent inhibition of transport of (Met)3 into Candida albicans H-317.
Candida albicans [10] = test: as above; set-up: concentration or dose not given beside the values; remark: listed apart in the source

Chitin synthase 1 (Candida albicans), sequence (P23316 whole entry, looked up): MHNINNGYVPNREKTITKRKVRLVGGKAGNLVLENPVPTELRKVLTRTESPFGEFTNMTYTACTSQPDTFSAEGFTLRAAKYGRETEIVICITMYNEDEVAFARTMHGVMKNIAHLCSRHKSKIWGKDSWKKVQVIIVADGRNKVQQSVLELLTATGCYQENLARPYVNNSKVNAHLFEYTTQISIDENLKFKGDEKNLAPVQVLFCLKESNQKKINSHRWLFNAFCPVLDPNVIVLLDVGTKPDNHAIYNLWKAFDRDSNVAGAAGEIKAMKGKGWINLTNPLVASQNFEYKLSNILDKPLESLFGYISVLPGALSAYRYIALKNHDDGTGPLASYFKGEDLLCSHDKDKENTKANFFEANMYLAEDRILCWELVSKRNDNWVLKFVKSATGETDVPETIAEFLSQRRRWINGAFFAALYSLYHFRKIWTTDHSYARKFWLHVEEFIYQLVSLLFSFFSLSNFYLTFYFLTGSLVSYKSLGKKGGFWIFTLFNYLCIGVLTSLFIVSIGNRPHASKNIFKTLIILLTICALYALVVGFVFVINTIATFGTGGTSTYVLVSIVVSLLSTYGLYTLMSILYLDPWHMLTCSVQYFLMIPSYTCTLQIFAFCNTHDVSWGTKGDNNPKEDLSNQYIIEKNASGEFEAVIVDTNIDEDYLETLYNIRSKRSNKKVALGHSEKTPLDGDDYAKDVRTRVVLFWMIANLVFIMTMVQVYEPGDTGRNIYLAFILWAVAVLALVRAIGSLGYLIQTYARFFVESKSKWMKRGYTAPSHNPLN

Structure (SMILES)	ID50 [1] [µg/mL]	MIC (Candida albicans [3]) [µg/mL]	MIC (Candida albicans [4]) [µg/mL]	MIC (Candida albicans [7]) [µg/mL]	Transport inhibition (Candida albicans [2]) [%]	Transport inhibition (Candida albicans [5]) [%]	Hydrolysis (Candida albicans [6])	Transport inhibition (Candida albicans [8]) [%]	Transport inhibition (Candida albicans [9]) [%]	Transport inhibition (Candida albicans [10]) [%]
CCCCCCCC(=O)NCCCC[C@H](N)C(=O)N[C@H](C(=O)O)[C@H]1O[C@@H](n2ccc(=O)[nH]c2=O)[C@H](O)[C@@H]1O	0.5 (≈ 0.923 µM)	> 666	666 (≈ 1230 µM)	> 666	–	–	0	50	10	–
C[C@@H]([C@H](N)C(=O)N[C@H](C(=O)O)[C@H]1O[C@@H](n2cc(C=O)nc2O)[C@H](O)[C@@H]1O)[C@H](O)c1ccc(O)cn1	0.1 (≈ 0.202 µM)	5 (≈ 10.1 µM)	2.5 (≈ 5.05 µM)	333 (≈ 672 µM)	90	–	0	–	–	30
CCCCCCCC(=O)NCCCC[C@H](NC(=O)[C@@H](N)CCCCNC(=O)CCCCCCC)C(=O)N[C@H](C(=O)O)[C@H]1OC(n2ccc(=O)[nH]c2=O)[C@H](O)[C@@H]1O (stereo partly specified)	80 (≈ 101 µM)	> 666	> 666	> 666	60	–	0	–	–	56
NC(Cc1cccc(F)c1)C(=O)O (racemic) [M-FLUOROPHENYLALANINE]	–	> 1000	> 1000	> 1000	–	–	–	–	–	–
CC(C)C[C@H](N)C(=O)N[C@H](C(=O)N[C@H](C(=O)O)[C@H]1OC(n2ccc(=O)[nH]c2=O)[C@H](O)[C@@H]1O)[C@H](C)[C@H](O)c1ccc(O)cn1 (stereo partly specified)	100 (≈ 164 µM)	> 666	666 (≈ 1090 µM)	> 666	0	28	33	–	–	–
N[C@@H](Cc1cccc(F)c1)C(=O)N[C@H](C(=O)O)[C@H]1O[C@@H](n2ccc(=O)[nH]c2=O)[C@H](O)[C@@H]1O	2 (≈ 4.42 µM)	> 1000	> 1000	> 1000	6	0	33	–	–	–
CCCCCCCC(=O)NCCCC[C@H](NC(=O)[C@@H](N)CC(C)C)C(=O)N[C@H](C(=O)O)[C@H]1OC(n2ccc(=O)[nH]c2=O)[C@H](O)[C@@H]1O (stereo partly specified)	50 (≈ 76.4 µM)	> 666	> 666	> 666	0	–	0	–	–	32
CC(C)C[C@H](N)C(=O)N[C@H](C(=O)N[C@H](C(=O)O)[C@H]1OC(n2cc(C=O)nc2O)[C@H](O)[C@@H]1O)[C@H](C)[C@H](O)c1ccc(O)cn1 (stereo partly specified)	30 (≈ 49.3 µM)	166 (≈ 273 µM)	83 (≈ 136 µM)	333 (≈ 547 µM)	0	–	33	–	–	22

Further lines, with some results ahead:

ID50 [1] [µg/mL]	MIC (Candida albicans [3]) [µg/mL]	MIC (Candida albicans [4]) [µg/mL]	MIC (Candida albicans [7]) [µg/mL]	Structure (SMILES)	Transport inhibition (Candida albicans [2]) [%]	Transport inhibition (Candida albicans [5]) [%]	Hydrolysis (Candida albicans [6])	Transport inhibition (Candida albicans [8]) [%]	Transport inhibition (Candida albicans [9]) [%]	Transport inhibition (Candida albicans [10]) [%]
20 (≈ 32.2 µM)	333 (≈ 537 µM)	333 (≈ 537 µM)	666 (≈ 1070 µM)	CC(C)C[C@H](N)C(=O)N[C@H](C(=O)N[C@H](C(=O)O)[C@H]1OC(n2cc(CO)c(=O)[nH]c2=O)[C@H](O)[C@@H]1O)[C@H](O)[C@@H](O)COC(N)=O (stereo partly specified)	0	27	5	–	–	–
0.3 (≈ 0.606 µM)	20 (≈ 40.4 µM)	10 (≈ 20.2 µM)	666 (≈ 1340 µM)	C[C@@H]([C@H](N)C(=O)N[C@H](C(=O)O)[C@H]1O[C@@H](n2ccc(=O)[nH]c2=O)[C@H](O)[C@@H]1O)[C@H](O)c1ccc(O)cn1 [NIKKOMYCIN]	80	20	0	–	–	–
100 (≈ 240 µM)	> 1000	> 1000	> 1000	NCCOC[C@H](N)C(=O)N[C@H](C(=O)O)[C@H]1O[C@@H](n2ccc(=O)[nH]c2=O)[C@H](O)[C@@H]1O	58	0	0	–	–	–
100 (≈ 206 µM)	250 (≈ 515 µM)	500 (≈ 1030 µM)	1000 (≈ 2060 µM)	COC(=O)/C=C/C(=O)NC[C@H](N)C(=O)N[C@H](C(=O)O)[C@H]1O[C@@H](n2ccc(=O)[nH]c2=O)[C@H](O)[C@@H]1O	7	–	0	–	–	0
0.8 (≈ 1.58 µM)	40 (≈ 78.8 µM)	20 (≈ 39.4 µM)	166 (≈ 327 µM)	NC(=O)OC[C@H](O)[C@@H](O)[C@H](N)C(=O)N[C@H](C(=O)O)[C@H]1O[C@@H](n2cc(CO)c(=O)[nH]c2=O)[C@H](O)[C@@H]1O [POLYOXIN B]	0	0	–	–	–	–
